From paper PMC7758886 (ACS Omega, 2020)
One block for each compound: values may come before it.

What was measured:
[1] = system: endogenous β-AR (HEK293 cells); assay: Single-cell FRET microscopy of isoprenaline-stimulated cAMP production; type: cell-based; conditions: 3 nM isoprenaline, continuous
Procedure, shortened: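 HEK293 cells co-transfected (Effectene) with receptor and Epac-SH187 cAMP FRET sensor; medium changed 16 h post-transfection, reseeded on PLL-coated coverslips, imaged 36–48 h post-transfection. One cell per coverslip, continuously perfused with FRET buffer (HEPES, pH 7.35) and/or ligand. FRET = corrected YFP/CFP ratio, normalized to baseline; cAMP rise lowers FRET. Traces averaged over eight cells from 3 days.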

[2] = system: α1A adrenergic receptor (α1AAR); assay: FRET-based Gαq activation, α1A adrenergic receptor; type: cell-based; conditions: HEK293, 96-well
[3] = system: β1 adrenergic receptor (β1AR); assay: Epac-S^H187 FRET cAMP production; type: cell-based; conditions: HEK293, Epac-S^H187 sensor; at least three individual experiments
CXCR4 = assay: FRET-based Gαi2 activation, 96-well plate, CXCR4; type: cell-based; conditions: HEK293, Gαi2 FRET sensor, ± SD, three to four independent plate reader experiments
[4] = target: CmorAlstRC ΔN-term mutant (Carausius morosus)
[5] = target: Carausius morosus allatostatin-C receptor with C-terminal EYFP (CmorAlstRC-EYFP) (Carausius morosus); assay: FRET or BRET

Compound: CC(C)NCC(O)c1ccc(O)c(O)c1 (centres unmarked) [Iso, isoprenaline]
FRET response, cAMP production [1]: sharp decrease in FRET

Compound: NC[C@H](O)c1ccc(O)c(O)c1 [NE, Norepinephrine]
Gαq FRET sensor activation [2]: induced a concentration-dependent FRET decrease in the Gαq sensor | change in FRET signal (cAMP production) [3]: decreased the FRET response (increased the cAMP level) in a NE concentration-dependent manner

pEC50, Gαi2 activation (CXCR4): 9.49 ± 0.1
Compound: CXCL12: agonist of CXCR4, positive control for Gαi2 activation

pEC50 of Gαi2 FRET sensor activation by DmelASTC, ΔN-term mutant, 96-well plates [4]: 8.47
Compound: Drosophila melanogaster pGlu AST-C peptide (DmelASTC)

Compound: human Gαi2-ECFP (from UniProt P04899 1-355) (natural protein)
pEC50 of AST-C for the FRET change between CmorAlstRC-EYFP and Gαi2-ECFP [5]: 8.84 | tau of association (apparent, with 1 μM AST-C) [5]: 227 ms | tau of dissociation (apparent, wash-off of 1 μM AST-C) [5]: 3.8 s
